Assay results taken from ChEMBL document CHEMBL4007404, “Identification of High-Potency Human TLR8 and Dual TLR7/TLR8 Agonists in Pyrimidine-2,4-diamines” (J Med Chem, 2017).
Activity calls are given as the source filed them. The calls are words filed in the database; no cut-off is given here.

Experiments:
Format in all cases: cell-based
Toll-like receptor 7 = biological target: T1, Toll-like receptor 7 (Homo sapiens, UniProt Q9NYK1); assay: Agonist activity at human TLR7 expressed in HEK293 cells co-expressing secreted alkaline phosphatase assessed as induction of NF-kappaB/AP-1 promoter activity by measuring increase in secreted alkaline phosphatase level by spectrophotometric method
T1 sequence (Q9NYK1 whole entry): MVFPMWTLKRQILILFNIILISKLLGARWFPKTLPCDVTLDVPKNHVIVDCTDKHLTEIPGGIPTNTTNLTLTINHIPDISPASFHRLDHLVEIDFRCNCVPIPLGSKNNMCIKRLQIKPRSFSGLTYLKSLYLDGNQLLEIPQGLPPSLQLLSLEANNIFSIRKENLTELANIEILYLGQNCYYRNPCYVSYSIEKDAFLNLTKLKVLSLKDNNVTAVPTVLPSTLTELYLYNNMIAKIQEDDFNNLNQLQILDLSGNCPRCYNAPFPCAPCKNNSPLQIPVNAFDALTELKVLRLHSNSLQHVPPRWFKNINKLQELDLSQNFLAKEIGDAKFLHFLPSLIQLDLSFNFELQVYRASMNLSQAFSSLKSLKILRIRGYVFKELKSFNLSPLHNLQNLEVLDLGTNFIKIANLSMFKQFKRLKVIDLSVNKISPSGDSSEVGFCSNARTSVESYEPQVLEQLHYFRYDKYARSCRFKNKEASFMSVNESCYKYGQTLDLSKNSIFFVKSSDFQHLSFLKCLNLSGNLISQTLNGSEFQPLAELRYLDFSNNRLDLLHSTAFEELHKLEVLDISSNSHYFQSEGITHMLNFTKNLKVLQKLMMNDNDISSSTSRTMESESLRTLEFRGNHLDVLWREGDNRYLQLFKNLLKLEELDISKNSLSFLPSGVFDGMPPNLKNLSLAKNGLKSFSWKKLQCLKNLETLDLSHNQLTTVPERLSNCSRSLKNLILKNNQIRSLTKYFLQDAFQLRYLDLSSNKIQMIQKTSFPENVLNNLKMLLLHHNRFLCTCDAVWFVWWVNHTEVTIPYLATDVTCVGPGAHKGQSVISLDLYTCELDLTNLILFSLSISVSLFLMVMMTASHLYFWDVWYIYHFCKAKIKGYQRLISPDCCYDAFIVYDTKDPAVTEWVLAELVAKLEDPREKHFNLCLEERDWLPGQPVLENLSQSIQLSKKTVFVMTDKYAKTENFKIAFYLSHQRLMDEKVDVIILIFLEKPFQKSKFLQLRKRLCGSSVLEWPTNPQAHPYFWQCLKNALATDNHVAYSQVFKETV
How it was run: (§1)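 HEK293 cells stably co-transfected with the relevant human TLR (2, 3, 4, 5, 7, 8 or 9) plus an NF-κB/AP-1-driven secreted alkaline phosphatase reporter, kept in selection medium. Cells at ~10⁵ cells/ml were exposed to graded concentrations of stimuli in 384-well format, liquid-handler assisted. Supernatant sAP was read at 620 nm with an alkaline phosphatase-specific chromogen.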

Toll-like receptor 8 = biological target: T2, Toll-like receptor 8 (Homo sapiens, UniProt Q9NR97); assay: Agonist activity at human TLR8 expressed in HEK293 cells co-expressing secreted alkaline phosphatase assessed as induction of NF-kappaB/AP-1 promoter activity by measuring increase in secreted alkaline phosphatase level by spectrophotometric method; how it was run: as §1
T2 sequence (Q9NR97 whole entry): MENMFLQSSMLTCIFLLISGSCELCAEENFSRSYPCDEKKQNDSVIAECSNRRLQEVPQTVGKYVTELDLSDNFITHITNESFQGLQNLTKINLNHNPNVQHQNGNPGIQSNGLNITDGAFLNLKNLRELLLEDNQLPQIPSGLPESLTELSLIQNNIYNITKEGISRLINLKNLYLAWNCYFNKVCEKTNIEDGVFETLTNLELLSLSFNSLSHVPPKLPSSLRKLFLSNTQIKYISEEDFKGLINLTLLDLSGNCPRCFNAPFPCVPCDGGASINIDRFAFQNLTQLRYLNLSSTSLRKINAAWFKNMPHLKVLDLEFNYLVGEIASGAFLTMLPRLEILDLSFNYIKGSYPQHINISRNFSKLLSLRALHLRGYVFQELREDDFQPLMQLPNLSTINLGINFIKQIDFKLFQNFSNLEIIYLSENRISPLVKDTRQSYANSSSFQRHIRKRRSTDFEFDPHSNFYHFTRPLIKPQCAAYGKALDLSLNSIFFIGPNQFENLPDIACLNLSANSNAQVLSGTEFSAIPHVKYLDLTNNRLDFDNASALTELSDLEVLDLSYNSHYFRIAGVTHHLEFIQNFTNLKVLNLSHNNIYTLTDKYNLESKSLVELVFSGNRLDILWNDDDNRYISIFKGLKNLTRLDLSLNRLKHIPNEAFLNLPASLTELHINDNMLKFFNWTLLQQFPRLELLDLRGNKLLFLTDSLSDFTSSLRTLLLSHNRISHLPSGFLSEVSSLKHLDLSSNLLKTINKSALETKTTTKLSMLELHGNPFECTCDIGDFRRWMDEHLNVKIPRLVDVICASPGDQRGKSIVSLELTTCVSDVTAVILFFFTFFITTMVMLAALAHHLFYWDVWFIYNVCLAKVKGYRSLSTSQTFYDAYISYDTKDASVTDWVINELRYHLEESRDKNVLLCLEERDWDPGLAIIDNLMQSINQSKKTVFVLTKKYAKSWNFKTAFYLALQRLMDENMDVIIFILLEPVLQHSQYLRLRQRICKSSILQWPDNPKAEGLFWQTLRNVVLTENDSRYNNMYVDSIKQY

[1] = biological target: Toll-like receptor 4 (Homo sapiens) (UniProt O00206); assay: Activity at human TLR4 expressed in HEK293 cells co-expressing secreted alkaline phosphatase assessed as induction of NF-kappaB/AP-1 promoter activity by measuring increase in secreted alkaline phosphatase level by spectrophotometric method; how it was run: as §1
[2] = biological target: Toll-like receptor 3 (Homo sapiens) (UniProt O15455); assay: Activity at human TLR3 expressed in HEK293 cells co-expressing secreted alkaline phosphatase assessed as induction of NF-kappaB/AP-1 promoter activity by measuring increase in secreted alkaline phosphatase level by spectrophotometric method; how it was run: as §1
Sequence of Toll-like receptor 3 (Homo sapiens) (O15455 whole entry): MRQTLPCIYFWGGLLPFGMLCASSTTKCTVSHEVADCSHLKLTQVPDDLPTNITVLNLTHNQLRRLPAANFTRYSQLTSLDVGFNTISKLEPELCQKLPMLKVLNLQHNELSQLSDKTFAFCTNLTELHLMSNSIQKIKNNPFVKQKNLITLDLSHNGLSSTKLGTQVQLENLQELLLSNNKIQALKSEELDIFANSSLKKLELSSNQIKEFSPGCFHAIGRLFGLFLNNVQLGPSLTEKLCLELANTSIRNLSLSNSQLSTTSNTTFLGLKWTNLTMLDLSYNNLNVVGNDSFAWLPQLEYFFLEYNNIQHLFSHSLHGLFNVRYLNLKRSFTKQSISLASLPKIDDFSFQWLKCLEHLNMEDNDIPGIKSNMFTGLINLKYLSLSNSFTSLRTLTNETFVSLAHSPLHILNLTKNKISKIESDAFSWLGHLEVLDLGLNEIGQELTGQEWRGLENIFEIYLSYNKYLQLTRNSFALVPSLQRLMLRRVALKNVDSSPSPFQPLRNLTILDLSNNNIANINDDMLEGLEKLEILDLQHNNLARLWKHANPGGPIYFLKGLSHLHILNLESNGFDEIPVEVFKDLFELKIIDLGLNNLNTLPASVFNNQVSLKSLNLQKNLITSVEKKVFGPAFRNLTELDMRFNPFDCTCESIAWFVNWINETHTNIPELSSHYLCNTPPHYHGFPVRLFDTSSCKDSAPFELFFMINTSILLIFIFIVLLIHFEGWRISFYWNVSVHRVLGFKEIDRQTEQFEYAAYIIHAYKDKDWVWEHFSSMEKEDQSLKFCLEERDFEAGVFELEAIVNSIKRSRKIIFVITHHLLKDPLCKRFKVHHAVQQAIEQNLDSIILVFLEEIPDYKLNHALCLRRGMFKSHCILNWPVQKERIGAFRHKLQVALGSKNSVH

Sequence of Toll-like receptor 4 (Homo sapiens) (O00206 whole entry): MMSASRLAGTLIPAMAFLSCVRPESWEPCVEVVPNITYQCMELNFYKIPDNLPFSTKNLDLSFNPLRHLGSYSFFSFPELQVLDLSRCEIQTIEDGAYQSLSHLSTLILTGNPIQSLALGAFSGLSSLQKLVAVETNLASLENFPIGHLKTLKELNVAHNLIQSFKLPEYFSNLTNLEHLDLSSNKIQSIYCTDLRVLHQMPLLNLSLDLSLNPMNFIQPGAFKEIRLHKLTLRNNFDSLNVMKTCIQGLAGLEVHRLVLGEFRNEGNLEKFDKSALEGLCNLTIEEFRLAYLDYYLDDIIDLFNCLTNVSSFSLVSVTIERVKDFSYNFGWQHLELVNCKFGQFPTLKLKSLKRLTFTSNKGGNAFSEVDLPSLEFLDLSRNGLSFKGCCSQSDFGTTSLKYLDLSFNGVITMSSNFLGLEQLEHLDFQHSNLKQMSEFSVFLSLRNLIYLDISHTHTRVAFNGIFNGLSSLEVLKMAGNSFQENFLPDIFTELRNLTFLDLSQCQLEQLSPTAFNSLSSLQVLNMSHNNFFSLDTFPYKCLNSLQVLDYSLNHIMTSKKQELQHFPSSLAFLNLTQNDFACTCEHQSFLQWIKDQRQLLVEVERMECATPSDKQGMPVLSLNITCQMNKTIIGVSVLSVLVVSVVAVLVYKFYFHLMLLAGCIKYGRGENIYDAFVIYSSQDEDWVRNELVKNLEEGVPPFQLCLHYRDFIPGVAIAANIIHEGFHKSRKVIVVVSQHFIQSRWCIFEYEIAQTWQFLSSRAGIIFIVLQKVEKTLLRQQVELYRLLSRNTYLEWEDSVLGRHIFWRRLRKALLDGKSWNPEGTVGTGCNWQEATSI

| SMILES | EC50 (Toll-like receptor 7) [nM] | EC50 (Toll-like receptor 8) [nM] | Activity [1] | Activity [2] |
| --- | --- | --- | --- | --- |
| CCCCNc1nc(N)nc(C)c1CCCn1ccc2ccccc21 | 140 | 1100 | inactive | inactive |
| CCCCNc1nc(N)nc(C)c1C#CCN1CCOCC1 | – | 16200 | inactive | inactive |
| CCCCNc1nc(N)nc(C)c1CCCn1cccn1 | 398 | 1050 | inactive | inactive |
| CCCCCc1c(C)nc(N)nc1NCCCC | 510 | 1220 | inactive | inactive |
| CCCCNc1nc(N)nc(C)c1CCCN(C)C | 958 | 126 | inactive | inactive |
| CCCCNc1nc(N)nc(C)c1C | 3400 | 3280 | inactive | inactive |
| CCCCNc1nc(N)nc(C)c1C#CCN1CCCCC1 | – | 3790 | inactive | inactive |
| CCCCNc1nc(N)nc(C)c1CCCN1CCOCC1 | 46 | 280 | inactive | inactive |
| CCCCNc1nc(N)nc(C)c1CCCN1CCN(c2ccccc2)CC1 | 1160 | 92 | inactive | inactive |
| CCCCNc1nc(N)nc(C)c1CCCN1CCSCC1 | 714 | 167 | inactive | inactive |
| CCCCNc1nc(N)nc(C)c1CCCN(CC)CC | – | 254 | inactive | inactive |
| CCCCNc1nc(N)nc(C)c1CCCN(C)CCOC | 1240 | 203 | inactive | inactive |
| CCCCNc1nc(N)nc(C)c1CCCC | 590 | 780 | inactive | inactive |
| CCCCNc1nc(N)nc(C)c1CCCC(C)(C)O | 2890 | 1220 | inactive | inactive |
| CCCCNc1nc(N)nc(C)c1CC | 1270 | 1660 | inactive | inactive |
| CCCCNc1nc(N)nc(C)c1C#C[Si](C)(C)C | – | 9240 | inactive | inactive |
| CCCCNc1nc(N)nc(C)c1CCCCN1CCOCC1 | 1400 | 128 | inactive | inactive |
| CCCCNc1nc(N)nc(C)c1CCCC1CCCCC1 | 1100 | – | inactive | inactive |
| CCCCNc1nc(N)nc(C)c1CCCCO | 1020 | 1310 | inactive | inactive |

| SMILES | EC50 (Toll-like receptor 7) [nM] | EC50 (Toll-like receptor 8) [nM] | Activity [1] | Activity [2] |
| --- | --- | --- | --- | --- |
| C#Cc1c(C)nc(N)nc1NCCCC | – | 4900 | inactive | inactive |
| CCCCNc1nc(N)nc(C)c1CCCN1CCCC1 | 562 | 110 | inactive | inactive |
| CCCCNc1nc(N)nc(C)c1CCCn1cncn1 | 1160 | 1050 | inactive | inactive |
| CCCCNc1nc(N)nc(C)c1CCCn1c(C)nc2ccccc21 | 379 | 366 | inactive | inactive |
| CCCCNc1nc(N)nc(C)c1CCCN1C(=O)c2ccccc2C1=O | 1290 | 453 | inactive | inactive |
| CCCCNc1nc(N)nc(C)c1CCCN1CCCCC1 | 710 | 133 | inactive | inactive |
| CCCC#Cc1c(C)nc(N)nc1NCCCC | – | 5000 | inactive | inactive |
| CCCCNc1nc(N)nc(C)c1CCc1ccccc1 | 2820 | 1190 | inactive | inactive |
| CCCCNc1nc(N)nc(C)c1CCCN1CCN(C)CC1 | 251 | 179 | inactive | inactive |
| CCCCNc1nc(N)nc(C)c1CCCc1ccccc1 | 194 | 749 | inactive | inactive |
| CCCCNc1nc(N)nc(C)c1CCCN1CCNCC1 | 1640 | 500 | inactive | inactive |
| CCCCNc1nc(N)nc(C)c1CCCCCc1ccccc1 | 265 | 830 | inactive | inactive |
| CCCCNc1nc(N)nc(C)c1CCC(C)(C)O | 3260 | 3140 | inactive | inactive |
| CCCCNc1nc(N)nc(C)c1CCCN1CCN(C(=O)OC(C)(C)C)CC1 | – | 300 | inactive | inactive |
| CCCCNc1nc(N)nc(C)c1CCCN1Cc2ccccc2C1 | 375 | 29 | inactive | inactive |
| CCCCNc1nc(N)nc(C)c1C#CCc1ccccc1 | – | – | inactive | inactive |
| CCCCNc1nc(N)nc(C)c1CCCCc1ccccc1 | 262 | 857 | inactive | inactive |
| CCCCNc1nc(N)nc(C)c1CCCN1CCCCCC1 | 730 | 178 | inactive | inactive |
